In the library only some 2.9% were active in any assay of this set; here they are far more common.
CDK5 inh: inhibitors of human CDK5/p35 kinase; inhibition, % at 10 µM; Q00535+Q15078; Recombinant CDK5/p35, ADP-Glo luminescence, 60 min; 0.01% of 330,000 active;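 active = highest replicate inhibition of at least 50% and at least 75% of replicates reaching 50%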;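 note: plate controls were DMSO neutral control for no effect and GW8510 at 10 µM for full effect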
Target sequence (Q00535 whole entry, looked up): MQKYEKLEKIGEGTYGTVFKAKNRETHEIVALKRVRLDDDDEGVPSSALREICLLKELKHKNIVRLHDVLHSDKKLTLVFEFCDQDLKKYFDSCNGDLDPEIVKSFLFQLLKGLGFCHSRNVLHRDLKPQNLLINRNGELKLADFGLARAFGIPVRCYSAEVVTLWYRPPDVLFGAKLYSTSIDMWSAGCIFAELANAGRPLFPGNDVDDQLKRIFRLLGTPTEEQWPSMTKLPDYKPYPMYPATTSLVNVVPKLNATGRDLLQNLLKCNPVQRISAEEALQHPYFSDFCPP
Target sequence (Q15078 whole entry, looked up): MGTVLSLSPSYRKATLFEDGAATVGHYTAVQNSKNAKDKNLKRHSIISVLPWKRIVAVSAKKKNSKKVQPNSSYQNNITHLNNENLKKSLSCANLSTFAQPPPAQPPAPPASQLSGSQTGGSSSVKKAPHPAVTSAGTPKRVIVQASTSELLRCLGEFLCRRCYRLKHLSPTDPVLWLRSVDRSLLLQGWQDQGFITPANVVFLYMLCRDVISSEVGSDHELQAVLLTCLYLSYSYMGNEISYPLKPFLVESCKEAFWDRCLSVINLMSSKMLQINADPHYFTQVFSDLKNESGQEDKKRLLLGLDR
GSIS activator: GLuc luminescence reporter in INS-1E cells, primary screen for activators of glucose-dependent secretion of insulin; activation, % at 16.6 µM; 0.61% of 370,000 active; INS-1E GLuc reporter insulin secretion, 2-3 h;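 active = lowest replicate activation of at least 40%, so every replicate reaches that level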;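 note: 0% = median of neutral control wells and 100% = median of IBMX positive control wells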
dFosB act: enhances mouse delta FosB homodimer DNA binding. purified delta FosB, TAMRA-CDK5 oligo fluorescence polarization; percent of positive-control signal above neutral wells. activation, % at 25 µM. 0.99% of 340,000 active. AID 493131;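 active = mean activation above about 17%, with every replicate also reaching it, limit read from the data, passing the limit was not always enough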
PAX8 inh HTS: lowers PAX8-driven luciferase in RMG-I cells; AID 652154; RMG-I TPO-luciferase reporter, SteadyGlo, 24 h; inhibition, % at 12.6 µM; 1.2% of 360,000 active;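 active = mean replicate inhibition at least 60% with every replicate also reaching 60%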;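 note: luciferase light reporting Pax8 driven TPO promoter activity; plate controls were median of neutral control wells for no effect and mitoxantrone controls for full effect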
Env fusion inh: inhibitors of HIV Env-mediated cell fusion. AID 651610. inhibition, % at 12.3 µM. 1.1% of 360,000 active. HeLa-JRFL Env/CEM21 cell fusion, luciferase;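 active = mean replicate inhibition score of at least 50 and every replicate individually at or above 50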;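 note: 0% = plate neutral controls and 100% = maraviroc near 300 nM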
Cneo AK release: causes C. neoformans cell lysis | lysis activity, % at 15 µM | adenylate kinase release luminescence, 4 h; normalised: neutral wells 0, clomiphene wells 100 | 0.2% of 360,000 active | AID 651654;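 active = mean lysis activity across replicates of at least 80%, whatever share of replicates individually reach that level; inactive = mean lysis activity below 80%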
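Material – log-phase Cryptococcus neoformans yeast cells · Input – 5 × 10^6 yeast cells/mL · Medium – fresh YPD growth medium · Doses – single compound concentration per well · Timing – static 4 h at 37 °C with compound, 1 h detection · Detection – adenylate kinase release luminescence · Read-out – signal increase indicating cell lysis · Control set – Clomiphene as positive lysis control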
* hit, by the source's call; . = no result shown; ! = not active in a repeat; [ ] = another dose, or the depositor's remark.

SMILES | CDK5 inh | GSIS activator | dFosB act | PAX8 inh HTS | Env fusion inh | Cneo AK release
O=C(C[C@H]1CC[C@H]2[C@@H](COC[C@H](O)CN2C(=O)c2ccccn2)O1)NC1CCC1 | . | 3 | . | . | . | 0
Cc1noc(C)c1NC(=O)N(C)C[C@@H]1Oc2ccc(NC(=O)NC(C)C)cc2CC(=O)N([C@H](C)CO)C[C@H]1C | . | 11 | . | -31 | -11[16.7 µM] | 102*
C[C@@H]1COC(=O)[C@H](Cc2ccc(F)cc2)C/C=C\C[C@@H](CC(=O)N[C@H](CO)Cc2ccccc2)C(=O)N1 | -1 | . | 6 | -4 | -45 | -1
CNc1nc(NCc2ccccc2)nc(N)c1[N+](=O)[O-] | 0 | 6 | 2 | 13 | 19 | -6
C[C@H](CO)N1C[C@H](C)[C@@H](CN(C)CC2CCCCC2)OCCCC[C@H](C)Oc2ccc(NC(=O)Nc3ccc4c(c3)OCO4)cc2C1=O | . | 18 | . | -18 | 5[16.7 µM] | 1
C[C@@H]1CN([C@@H](C)CO)C(=O)c2c(c3ccccc3n2C)-c2ccccc2CO[C@H]1CN(C)S(=O)(=O)c1ccccc1F | . | -15 | . | 84* | 24[16.7 µM] | 0
O=C1N(Cc2ccccc2)Cc2ccccc2[C@@H]2OC(c3ccc(OCCCO)cc3)=N[C@]12Cc1ccccc1 | . | . | . | 64* | 9[16.7 µM] | -17
Nc1nc(Nc2cccc(F)c2)nc(N2CCOCC2)c1[N+](=O)[O-] | 5 | -7 | 5 | 6 | 11 | -7
COc1ccccc1-c1ccc2c(c1)O[C@@H](CN(C)S(=O)(=O)c1ccc(C)cc1)[C@H](C)CN([C@H](C)CO)S2(=O)=O | . | -7 | . | 50 | 31[16.7 µM] | -1
C[C@]12C(=O)N(c3cccc(Cl)c3)C(=O)N1[C@@H]1c3ccccc3OC[C@@H]1[C@H]2c1ccccc1 | -1 | -6 | -6 | 7 | 56* | 1
Cc1noc(C)c1NC(=O)N(C)C[C@@H]1Oc2ccc(NC(=O)C3CC3)cc2CC(=O)N([C@H](C)CO)C[C@@H]1C | . | 9 | . | . | -8[16.7 µM] | 107*
CN(C)CCCNc1c2c(nc3ccccc13)CCC2 | 1 | 11 | 20* | 2 | 2 | 0
O=C(c1ccc(F)cc1)N1C[C@@H]2N[C@H](C1)C2c1ccc(/C=C/c2ccccc2)cc1 (some centres not stated) | . | 119*! | . | -2 | . | .
O=C(Oc1c(CN2CCOCC2)cc(Cl)c2cccnc12)c1cccs1 | -1 | -13 | -14 | 71* | 15 | 0
COCC(=O)N1C[C@H](C)[C@H](OC)CN(C)C(=O)c2ccc(NC(=O)NC(C)C)cc2OC[C@@H]1C | . | 9 | . | . | . | 80*
C[C@@H]1CN([C@@H](C)CO)S(=O)(=O)c2ccc(C3=CCCC3)cc2O[C@H]1CN(C)CC1CCOCC1 | . | 0 | . | 20 | 29[16.7 µM] | 5
CCN(CC)c1ccc(C2C3CCCCC3(O)CCN2C(=O)c2cccs2)cc1 (configuration not stated) | -1 | -16 | 2 | 12 | . | .
C[C@@H]1CN([C@H](C)CO)C(=O)Cc2cc(NS(C)(=O)=O)ccc2O[C@H]1CN(C)Cc1ccc(Cl)c(Cl)c1 | . | -6 | . | 2 | 9[16.7 µM] | 47
C[C@@H]1CN([C@@H](C)CO)C(=O)c2cc(NS(=O)(=O)c3ccc(F)cc3)ccc2O[C@@H](C)CCCCO[C@H]1CN(C)Cc1ccc(C(F)(F)F)cc1 | . | -15 | . | 97* | 24[16.7 µM] | 6
C[C@H](CO)N1C[C@H](C)[C@H](CN(C)C(=O)C2CCC2)Oc2ncc(C3=CCCC3)cc2C1=O | . | 13 | . | . | -11[16.7 µM] | 3
COc1cccc(S(=O)(=O)N2C[C@@H]3N[C@H](C2)C3c2ccc(-c3cccc(C)c3)cc2)c1 (some centres not stated) | . | 20 | . | 69*! | . | .
CN(C)c1nc(OCCNC(=O)COc2ccc(Cl)cc2Cl)nc(N(C)C)n1 | -3 | . | -3 | 12 | 44* | 6
C[C@@H]1CCCCO[C@H](CN(C)Cc2ccc(C(F)(F)F)cc2)[C@H](C)CN([C@H](C)CO)C(=O)c2cc(NC(=O)Cc3ccccc3)ccc2O1 | . | -11 | . | 83* | 57*[16.7 µM] | -1
COc1ccccc1NS(=O)(=O)c1cccc(C(=O)N/N=C/c2ccc(OCC(=O)O)cc2)c1 | -4 | 1 | -1 | 3 | -1 | .
CC[C@H]1CC=CC[C@@H](C)Oc2ccccc2C(=O)N(C)[C@@H](C(C)C)C(=O)N1 (mixture of isomers) | . | 13 | . | . | . | .
SMILES | CDK5 inh | GSIS activator | dFosB act | PAX8 inh HTS | Env fusion inh | Cneo AK release
COc1cccc(-c2ccc3c(c2)[C@@H]2[C@@H](CCN2C(=O)CC2CC2)[C@H](CO)N3C)c1 | . | 26 | . | 67* | . | 44
Cn1nnnc1Sc1ncnc2scc(-c3ccc(Cl)cc3)c12 | -2 | 70* | 0 | 57 | -33 | 0
COc1cc(-c2c(-c3cc(OC)c(OC)c(OC)c3)noc2C)ccc1F | . | -10 | . | 88* | 68* | .
CCCC#Cc1cnc2c(c1)C(=O)N([C@@H](C)CO)C[C@H](C)[C@H](CN(C)S(C)(=O)=O)O2 | . | 16 | . | . | -5[16.7 µM] | -2
COc1ccc(S(=O)(=O)Nc2ccc3c(c2)CC(=O)N([C@@H](C)CO)C[C@@H](C)[C@@H](CN(C)S(=O)(=O)c2ccc(C)cc2)O3)cc1 | . | -8 | . | -12 | 5[16.7 µM] | -2
CC(C)NC(=O)Nc1ccc2c(c1)C(=O)N([C@H](C)CO)C[C@@H](C)[C@H](CN(C)Cc1ccc(Oc3ccccc3)cc1)O2 | . | -29 | . | 2 | . | 0
CC(=O)c1ccc(-c2ccccc2C2=CC(=O)CC(C)(C)C2=O)cc1 | . | -20 | . | -26 | -21 | .
O=C(CCN1C(=O)/C(=C\c2ccc(F)cc2)SC1=S)Nc1ccccc1 | -8 | 16 | -2 | 6 | 14 | -2
COc1c(C=O)c2c(c(OC)c1OC)-c1ccc(OC)c(=O)cc1C(NC(C)=O)CC2 (configuration not stated) | 0 | -7 | -3 | 87* | -45 | .
Oc1ccc(Cl)cc1Nc1nc(NCC2CCCO2)c2ccccc2n1 (configuration not stated) | 0 | -3 | 44* | 12 | -8 | -2
CC(C)NC(=O)N(C)C[C@@H]1Oc2ccc(NC(=O)C3CC3)cc2CC(=O)N([C@H](C)CO)C[C@H]1C | . | 11 | . | -7 | 62*[16.7 µM] | .
C[C@H](O)C#Cc1ccc2c(c1)O[C@H](CN(C)C(=O)Cc1ccccn1)[C@@H](C)CN([C@H](C)CO)S2(=O)=O | . | 16 | . | . | -1[16.7 µM] | -7
COCC(=O)N(C)C[C@@H]1Oc2ncc(C#CC3(O)CCCC3)cc2C(=O)N([C@@H](C)CO)C[C@@H]1C | . | 2 | . | . | -5[16.7 µM] | 1
C[C@H](CO)N1C[C@H](C)[C@@H](CN(C)S(C)(=O)=O)Oc2ncc(C#CC3(O)CCCC3)cc2C1=O | . | 18 | . | . | -2[16.7 µM] | -5
Cc1ccc([N+](=O)[O-])cc1NC(=O)c1ccccc1 | -11 | 23 | -2 | 0 | 3 | 1

Bioassay records as filed in PubChem BioAssay.
